In assay [1] the test system is K562. The assay is described as follows: Cell cycle arrest in human K562 cells assessed as accumulation of cells at G1 phase at 4 nM after 48 hrs by propidium iodide staining-based flow cytometric analysis (reference value: 69.57%). It is filed as functional.
Assay [2] in a line: Antiproliferative activity against human taxol-resistant HCT8/T cells after 72 hrs by MTT assay. The assay is classed as functional. To be noted: HCT-8, 72 h. A digest of the protocol: (§1)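 Cells preincubated 24 h at 37 °C, 5% CO₂. Compounds added at several concentrations in medium with 0.1% DMSO for 72 h. MTT (5 mg/mL in PBS) then added for 4 h, and optical density read at 490 nm. IC50 taken from dose-response curves; mean ± SD of at least three independent experiments.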

In assay [3] the test system is K562. Description: Cell cycle arrest in human K562 cells assessed as accumulation of cells at G2 phase at 4 nM after 48 hrs by propidium iodide staining-based flow cytometric analysis (reference value: 10.51%). It is filed as functional.
For another assay, the system named is H22 (Mus musculus). The assay is described as follows: Antitumor activity against mouse H22 cells xenografted in ICR mouse assessed as reduction in tumor weight at 20 mg/kg/day, iv for 21 days relative to control. The arrangement: scale not given: the % may be the effect or the level left.
Another assay deals with Tubulin (Sus scrofa, UniProt P02554+P02550). Description: Inhibition of porcine brain tubulin polymerization preincubated for 30 mins and measured every 2 mins for 60 mins by spectrophotometric analysis.
Another assay has as its target Tubulin (Sus scrofa) (UniProt P02554+P02550). The assay is described as follows: Inhibition of [3H]-colchicine binding to biotinylated porcine tubulin at 5 uM after 2 hrs by SPA relative to control. The assay is classed as protein assay. The procedure, abridged:
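Scintillation proximity assay: 0.08 μM [3H]colchicine incubated with biotinylated porcine tubulin (0.5 μg) and test compound for 2 h at 37 °C in 80 mM PIPES pH 6.8, 1 mM EGTA, 10% glycerol, 1 mM MgCl2, 1 mM GTP. Streptavidin SPA beads then added, and bound radioactivity counted by scintillation counter.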

For assay [4], the system named is K562. The assay is described as follows: Cell cycle arrest in human K562 cells assessed as accumulation of cells at S phase at 4 nM after 48 hrs by propidium iodide staining-based flow cytometric analysis (reference value: 19.93%). The assay is classed as functional.
Assay [5] concerns K562. Description: Induction of mitochondrial membrane potential loss in human K562 cells assessed as collapsed mitochondrial membrane at 2 nM after 48 hrs by JC-1 dye-based flow cytometric analysis (RVB = 6.17%).
Assay [6] has as its system K562. Description: Induction of apoptosis in human K562 cells at 1 nM after 48 hrs by Annexin-V/propidium iodide staining-based flow cytometric analysis (reference value: 5.96%).
Assay [7] is described as follows: Drug resistance index, ratio of IC50 for taxol-resistant human HCT8/T cells to IC50 for human HCT8 cells. It is filed as functional. A digest of the protocol: (§2)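 Resistant and parental sensitive lines exposed to a range of compound concentrations in medium with 0.1% DMSO for 72 h at 37 °C, 5% CO2, after 24 h pre-culture. MTT added for 4 h, absorbance read at 490 nm. IC50 from dose-response curves, at least three independent experiments. DRI = IC50 resistant / IC50 parental.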

In assay [8] the test system is K562. Description: Cell cycle arrest in human K562 cells assessed as accumulation of cells at G1 phase at 2 nM after 48 hrs by propidium iodide staining-based flow cytometric analysis (reference value: 69.57%). It is filed as functional.
The test system of assay [9] is K562. Description: Cell cycle arrest in human K562 cells assessed as accumulation of cells at G1 phase at 1 nM after 48 hrs by propidium iodide staining-based flow cytometric analysis (reference value: 69.57%). It is filed as functional.
Assay [10] concerns K562. Description: Cell cycle arrest in human K562 cells assessed as accumulation of cells at G2 phase at 2 nM after 48 hrs by propidium iodide staining-based flow cytometric analysis (reference value: 10.51%). It is filed as functional.
Another assay has as its system KB. Description: Antiproliferative activity against human KB cells after 72 hrs by MTT assay. It is filed as functional, cell-based. A digest of the protocol:
as §1

The nature of assay [11]: Drug resistance index, ratio of IC50 for taxol-resistant human A549/TR cells to IC50 for human A549 cells. It is filed as functional. A digest of the protocol:
as §2

Assay [12] relates to K562. The assay is described as follows: Induction of mitochondrial membrane potential loss in human K562 cells assessed as collapsed mitochondrial membrane at 4 nM after 48 hrs by JC-1 dye-based flow cytometric analysis (RVB = 6.17%).
The subject of assay [13] is K562. Description: Cell cycle arrest in human K562 cells assessed as accumulation of cells at G2 phase at 1 nM after 48 hrs by propidium iodide staining-based flow cytometric analysis (reference value: 10.51%). It is filed as functional.
In a further assay the test system is Bel-7402. The assay is described as follows: Antiproliferative activity against human Bel7402 cells after 72 hrs by MTT assay. The assay is classed as functional, cell-based. To be noted: Bel-7402, 72 h. A digest of the protocol:
as §1

In a further assay the test system is MDA-MB-231. The assay is described as follows: Antiproliferative activity against human MDA-MB-231 cells after 72 hrs by MTT assay. The assay is classed as functional, cell-based. To be noted: MDA-MB-231, 72 h. The procedure, abridged: as §1

Chain of Tubulin (Sus scrofa) (P02550 whole entry, looked up): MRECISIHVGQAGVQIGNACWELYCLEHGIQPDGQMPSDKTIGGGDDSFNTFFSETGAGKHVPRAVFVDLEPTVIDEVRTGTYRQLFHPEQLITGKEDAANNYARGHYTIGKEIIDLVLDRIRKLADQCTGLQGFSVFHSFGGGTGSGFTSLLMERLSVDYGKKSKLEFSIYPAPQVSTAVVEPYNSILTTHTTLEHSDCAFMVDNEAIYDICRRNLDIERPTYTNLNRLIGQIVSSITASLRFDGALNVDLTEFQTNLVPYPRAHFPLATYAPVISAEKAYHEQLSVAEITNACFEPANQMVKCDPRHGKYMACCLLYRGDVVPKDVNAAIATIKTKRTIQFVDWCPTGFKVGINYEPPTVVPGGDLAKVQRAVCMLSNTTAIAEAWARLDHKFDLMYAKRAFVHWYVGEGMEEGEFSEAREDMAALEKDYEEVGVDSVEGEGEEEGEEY
Chain of Tubulin (Sus scrofa) (P02554 whole entry, looked up): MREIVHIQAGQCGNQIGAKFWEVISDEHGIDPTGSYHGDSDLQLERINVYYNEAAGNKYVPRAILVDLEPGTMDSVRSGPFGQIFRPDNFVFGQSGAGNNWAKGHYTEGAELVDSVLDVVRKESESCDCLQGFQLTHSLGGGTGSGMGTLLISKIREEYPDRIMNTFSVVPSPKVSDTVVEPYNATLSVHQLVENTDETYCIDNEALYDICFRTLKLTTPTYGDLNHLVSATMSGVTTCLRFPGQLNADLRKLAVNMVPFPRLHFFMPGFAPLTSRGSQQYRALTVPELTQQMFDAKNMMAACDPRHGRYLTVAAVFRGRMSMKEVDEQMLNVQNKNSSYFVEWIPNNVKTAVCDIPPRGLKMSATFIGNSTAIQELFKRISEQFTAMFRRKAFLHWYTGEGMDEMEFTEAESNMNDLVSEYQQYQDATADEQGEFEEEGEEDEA

`C=C(c1ccc2c(ccn2CO)c1)c1cc(C)nc2ccccc12`: the Activity came out at 45.79% in the assay on K562 [1]; 23.21% in the assay on K562 [3]; 57.3% in the assay on H22 (Mus musculus); 31% in the assay with K562 [4]; 45.1% with K562 [5]; 25.7% in the assay on K562 [6]. Besides, the Activity in the assay with K562 [8] is recorded as 50.63%; in the assay with K562 [9] it was 60.18%; in the assay with K562 [10] it was 16.16%; in the assay on K562 [12] it was 73.55%; in the assay on K562 [13], 12.44%. Besides, the concentration for half-maximal inhibition (IC50) in assay [2] is 88 nM; against Tubulin, 2090 nM; in the assay on KB, 5 nM; with Bel-7402, 10 nM; in the assay on MDA-MB-231, 6 nM. This compound also came in with an inhibition at Tubulin (Sus scrofa) of 90.5%. The “Ratio IC50” value in assay [7] is reported as 12.6; in [11], 13.2.

Values taken from ChEMBL document CHEMBL4411275, “Design, synthesis and biological evaluation of quinoline-indole derivatives as anti-tubulin agents targeting the colchicine binding site” (Eur J Med Chem, 2019).
